Source: ChEMBL document CHEMBL1914421, “Aminomethyltetrazoles as potential inhibitors of the γ-aminobutyric acid transporters mGAT1-mGAT4: synthesis and biological evaluation” (Bioorg Med Chem, 2011)

Experiments:
[1] = target: Sodium- and chloride-dependent GABA transporter 1 (Mus musculus) (UniProt P31648); assay: Residual mouse GAT1-mediated [3H]GABA uptake expressed in human HEK cells at 1 mM; conditions: HEK293
[2] = system: betaine/GABA transporter BGT-1 (Slc6a12, Mus musculus); assay: Residual mouse GAT2-mediated [3H]GABA uptake expressed in human HEK cells at 1 mM; conditions: HEK293
[3] = system: GABA transporter Slc6a13 (Mus musculus); assay: Residual mouse GAT3-mediated [3H]GABA uptake expressed in human HEK cells at 1 mM; conditions: HEK293
[4] = target: T1, GABA transporter 4 (Mus musculus) (UniProt P31650); assay: Residual mouse GAT4-mediated [3H]GABA uptake expressed in human HEK cells at 1 mM; conditions: HEK293
T1 sequence (whole entry): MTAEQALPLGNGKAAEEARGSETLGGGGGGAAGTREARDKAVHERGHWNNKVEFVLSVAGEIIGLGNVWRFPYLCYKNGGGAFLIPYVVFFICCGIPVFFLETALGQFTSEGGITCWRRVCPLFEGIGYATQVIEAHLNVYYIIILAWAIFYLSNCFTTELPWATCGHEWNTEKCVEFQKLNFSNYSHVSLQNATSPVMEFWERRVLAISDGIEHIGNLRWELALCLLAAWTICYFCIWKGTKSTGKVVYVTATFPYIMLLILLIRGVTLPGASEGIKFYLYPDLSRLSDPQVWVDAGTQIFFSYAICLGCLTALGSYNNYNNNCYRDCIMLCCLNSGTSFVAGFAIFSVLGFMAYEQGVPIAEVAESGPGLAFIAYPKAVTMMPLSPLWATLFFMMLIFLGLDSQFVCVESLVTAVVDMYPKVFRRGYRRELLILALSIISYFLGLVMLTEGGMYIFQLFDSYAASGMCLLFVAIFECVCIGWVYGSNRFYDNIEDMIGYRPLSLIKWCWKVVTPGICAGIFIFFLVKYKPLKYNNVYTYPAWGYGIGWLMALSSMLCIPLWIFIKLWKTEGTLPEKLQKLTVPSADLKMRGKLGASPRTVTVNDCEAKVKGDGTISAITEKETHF

[5] = Inhibition of mouse GAT4-mediated [3H]GABA uptake expressed in human HEK cells; assay type: cell-based; conditions: HEK293
Method in brief: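 Specific [3H]GABA uptake was measured at the murine transporter subtype, and results are given as pIC50 ± SEM from three independent experiments, each run in triplicate.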

[6] = target: Sodium- and chloride-dependent GABA transporter 1 (Mus musculus) (UniProt P31648); assay: Residual mouse GAT1-mediated [3H]GABA uptake expressed in human HEK cells at 100 uM; conditions: HEK293
[7] = system: betaine/GABA transporter BGT-1 (Slc6a12, Mus musculus); assay: Residual mouse GAT2-mediated [3H]GABA uptake expressed in human HEK cells at 100 uM; conditions: HEK293
[8] = system: GABA transporter Slc6a13 (Mus musculus); assay: Residual mouse GAT3-mediated [3H]GABA uptake expressed in human HEK cells at 100 uM; conditions: HEK293
[9] = system: HEK293; assay: Residual mouse GAT4-mediated [3H]GABA uptake expressed in human HEK cells at 100 uM
[10] = Inhibition of GAT mediated [3H]GABA uptake in rat brain synaptosomes; assay type: subcellular
[11] = organism: Mus musculus; assay: Selectivity ratio of IC50 for mouse GAT3 to IC50 for mouse GAT1
[12] = organism: Mus musculus; assay: Selectivity ratio of IC50 for mouse GAT3 to IC50 for mouse GAT4
[13] = target: T2, Sodium- and chloride-dependent GABA transporter 1 (Mus musculus, UniProt P31648); assay: Inhibition of mouse GAT1-mediated [3H]GABA uptake expressed in human HEK cells; assay type: cell-based, HEK293
Method in brief: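 Specific [3H]GABA uptake measured at murine GAT1. Inhibition reported as pIC50 ± SEM from three independent experiments, each run in triplicate. Where stated, some values are the mean of two independent experiments, or one experiment in triplicate.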

[14] = target: T2, Sodium- and chloride-dependent GABA transporter 1; assay: Inhibition of mouse GAT1-mediated [3H]GABA uptake expressed in BHK cells; assay type: cell-based
[15] = target: T3, GABA transporter 4 (Mus musculus, UniProt P31650); assay: Inhibition of mouse GAT4-mediated [3H]GABA uptake expressed in BHK cells; assay type: cell-based
T3 sequence (P31650 whole entry): T1 sequence (whole entry)

SMILES | IC50 [5] | residual activity [6] | residual activity [7] | residual activity [8] | level, % of control [9] | also measured
C1CN(Cc2nnn[nH]2)CCO1 |  |  |  |  |  | residual activity [1]: 90.6%; residual activity [2]: 88%; residual activity [3]: 87.8%; residual activity [4]: 90.8%
C(CNCc1nnnn1Cc1ccccc1)=C(c1ccccc1)c1ccccc1 | 41.7 µM | 57.3% |  |  |  | 
C(CNCc1nnn[nH]1)=C(c1ccccc1)c1ccccc1 |  | 80.5% | 82% | 46.2% | 79.6% | 
CCCCNCc1nnnn1C(C)(C)CC(C)(C)C | 49 µM | 83.3% | 60.3% | 49% |  | 
C1CNCC(c2nnn[nH]2)C1 (stereo not given) |  |  |  |  |  | IC50 [10]: < 100 µM
CC(C)(C)CC(C)(C)n1nnnc1CNCCC=C(c1ccccc1)c1ccccc1 | 18.2 µM | 75.4% | 54.9% |  |  | 
C1CN(Cc2nnn[nH]2)CCN1 |  |  |  |  |  | residual activity [1]: 90%; residual activity [2]: 75.4%; residual activity [3]: 102%; residual activity [4]: 101%
CC(C)(C)CC(C)(C)n1nnnc1CNCCN |  |  |  |  |  | residual activity [1]: 133%; residual activity [2]: 142%; residual activity [3]: 71.1%; residual activity [4]: 92.5%
CC(C)(C)CC(C)(C)n1nnnc1CNCCCn1c2ccccc2c2ccccc21 |  | 75.1% | 72.6% | 68.8% | 59.7% | 
NCCNCc1nnn[nH]1 |  |  |  |  |  | residual activity [1]: 81.7%; residual activity [2]: 80%; residual activity [3]: 86.3%; residual activity [4]: 60.7%
C1=C(c2nnn[nH]2)CCNC1 |  |  |  |  |  | IC50 [10]: < 100 µM
CCCCNCc1nnn[nH]1 |  | 105% | 65.3% | 74% | 71.5% | 
CC(C)(C)CC(C)(C)n1nnnc1CNCC=C(c1ccccc1)c1ccccc1 | 26.3 µM | 65.7% |  |  |  | 
C(CCNCc1nnnn1Cc1ccccc1)=C(c1ccccc1)c1ccccc1 |  | 69.4% | 84.1% | 53.5% | 53.1% | 
NCc1nnn[nH]1 |  |  |  |  |  | residual activity [1]: 85.1%; residual activity [2]: 59.4%; residual activity [3]: 66.5%; residual activity [4]: 78.9%
CC(C)(C)CC(C)(C)n1nnnc1CN1CCOCC1 |  | 73.4% | 99% | 63.3% | 90.5% | 
c1ccc2c(c1)c1ccccc1n2CCCNCc1nnn[nH]1 |  | 86.3% | 81.6% | 83.6% | 78.7% | 
COc1ccccc1C1(O)CCN(CCCn2c3ccccc3c3ccccc32)CC1 | 16.6 µM |  |  |  |  | IC50 [13]: 10.2 µM; IC50 [14]: 19.1 µM; IC50 [15]: 15.1 µM
C(CCNCc1nnn[nH]1)=C(c1ccccc1)c1ccccc1 |  | 86.1% | 76.9% | 73.8% | 101% | 
CC(C)(C)CC(C)(C)n1nnnc1CN1CCNCC1 |  | 90.2% | 106% | 81.4% | 78.4% | 
C1CC(c2nnn[nH]2)CCN1 |  |  |  |  |  | IC50 [10]: < 100 µM
NCCCc1nnn[nH]1 |  |  |  |  |  | IC50 [10]: < 100 µM
NCCc1nnn[nH]1 |  |  |  |  |  | IC50 [10]: < 100 µM
NCC(=O)O |  |  |  |  |  | residual activity [1]: 83.1%; residual activity [4]: 69.7%

The next lines start with results.

IC50 [5] | residual activity [6] | residual activity [7] | residual activity [8] | SMILES | level, % of control [9] | also measured
 | 100% | 53.2% | 72.6% | c1ccc(C(CCNCc2nnn[nH]2)c2ccccc2)cc1 | 80.5% | 
44.7 µM | 59.1% | 75.9% |  | c1ccc(C(CNCc2nnnn2C2CCCCC2)c2ccccc2)cc1 |  | 
51.3 µM | 62.9% |  |  | C(CNCc1nnnn1C1CCCCC1)=C(c1ccccc1)c1ccccc1 |  | 
29.5 µM | 70.7% | 77.1% |  | CC(C)(C)CC(C)(C)n1nnnc1CNCCC(c1ccccc1)c1ccccc1 |  | Ratio IC50 [11]: 12; Ratio IC50 [12]: 4
 | 85.6% | 81.4% |  | CC(C)(C)CC(C)(C)n1nnnc1CNC(c1ccccc1)c1ccccc1 | 56.9% | 
63.1 µM | 73.9% | 61.6% | 51.7% | c1ccc(Cn2nnnc2CNCCC(c2ccccc2)c2ccccc2)cc1 |  | 
 | 82% | 89.3% | 75.1% | c1ccc(C(CCCNCc2nnn[nH]2)c2ccccc2)cc1 | 87.4% | 
 | 64.5% | 69.5% |  | C(CCNCc1nnnn1C1CCCCC1)=C(c1ccccc1)c1ccccc1 | 58.2% | 
29.5 µM | 63.8% |  |  | CC(C)(C)CC(C)(C)n1nnnc1CNCCCC(c1ccccc1)c1ccccc1 |  | 
 | 69.7% | 94.2% | 94.2% | c1ccc(C(NCc2nnn[nH]2)c2ccccc2)cc1 | 85.4% | 
28.8 µM | 54.8% |  |  | c1ccc(C(NCc2nnnn2C2CCCCC2)c2ccccc2)cc1 |  | 
34.7 µM | 54.6% |  |  | c1ccc(C(CCNCc2nnnn2C2CCCCC2)c2ccccc2)cc1 |  | 
 | 72.4% | 67.1% |  | c1ccc(Cn2nnnc2CNCC(c2ccccc2)c2ccccc2)cc1 | 52.3% | 
 | 81.1% | 84.5% |  | c1ccc(Cn2nnnc2CNC(c2ccccc2)c2ccccc2)cc1 | 57.2% | 
 | 70.6% |  |  | c1ccc(C(CCCNCc2nnnn2C2CCCCC2)c2ccccc2)cc1 | 43.2% | 
67.6 µM | 83.3% | 63.5% | 53.8% | CC(C)(C)CC(C)(C)n1nnnc1CNCC(c1ccccc1)c1ccccc1 |  | 
 | 48.2% | 85.8% | 63.5% | c1ccc(C(CNCc2nnn[nH]2)c2ccccc2)cc1 | 71.2% | 
 | 68.1% |  |  | c1ccc(Cn2nnnc2CNCCCC(c2ccccc2)c2ccccc2)cc1 | 49.6% | 
